From PubChem
Rows were chosen to be rich in hits. Some 2.2% of all compounds tested hit in one or more screens of this group.
NadD inh: blocks S. aureus nicotinate mononucleotide adenylyltransferase | purified NadD enzyme, colorimetric absorbance read-out | inhibition, % at 20 µM | 360,000 compounds, 0.78% hits | AID 602399; in the data active = inhibition above about 26%
rCAG RNA binder: binds r(CAG) RNA repeats; inhibition, % at 3 µM; AID 651821; 370,000 compounds, 1.3% hits; r(CAG) RNA repeat, TO-PRO-1 dye displacement fluorescence;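 active = inhibition above the plate cutoff, the mean of all test compounds on that plate plus 3 SD, cut at about 35% in these data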;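 note: higher means more dye released from RNA so lower well fluorescence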
ARFGAP1 inhibitor: inhibits rat ARF GTPase activating protein 1 | Q62848 | Arfgap1-stimulated ARF1 GTP hydrolysis, GDP FP detection | inhibition, % at 16.5 µM | 360,000 compounds, 0.26% hits;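 active = inhibition above a per-plate limit, mean inhibition of low control wells plus 3 SD, cut at about 25% in these data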
Target sequence (Q62848 1-136 limits assumed): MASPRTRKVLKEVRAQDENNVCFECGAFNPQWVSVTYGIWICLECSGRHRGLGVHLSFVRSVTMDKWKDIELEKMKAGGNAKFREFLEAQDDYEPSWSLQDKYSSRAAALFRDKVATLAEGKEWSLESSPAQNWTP
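Material: rat Arfgap1 GAP domain (His6, aa 1-136), purified enzyme. Also added: human ARF1(Δ1-17)-GTP substrate. Compound dosing: 16.5 µM single point, 1.26% DMSO. Timing: enzyme reaction 120 min at 25 °C after 20 min preincubation. Signal: GDP detection by fluorescence polarization. Read-out basis: percent inhibition of GAP-stimulated GDP formation, scaled between DMSO and no-Arfgap1 medians.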
ASAP1 inh: ASAP1 ArfGAP inhibition | inhibition, % at 16.5 µM | 360,000 compounds, 0.19% hits | AID 624377 | ASAP1-stimulated ARF1 GTP hydrolysis, GDP FP detection | Q9ULH1; in the data active = inhibition above about 25%
Target sequence (Q9ULH1 325-724 limits assumed): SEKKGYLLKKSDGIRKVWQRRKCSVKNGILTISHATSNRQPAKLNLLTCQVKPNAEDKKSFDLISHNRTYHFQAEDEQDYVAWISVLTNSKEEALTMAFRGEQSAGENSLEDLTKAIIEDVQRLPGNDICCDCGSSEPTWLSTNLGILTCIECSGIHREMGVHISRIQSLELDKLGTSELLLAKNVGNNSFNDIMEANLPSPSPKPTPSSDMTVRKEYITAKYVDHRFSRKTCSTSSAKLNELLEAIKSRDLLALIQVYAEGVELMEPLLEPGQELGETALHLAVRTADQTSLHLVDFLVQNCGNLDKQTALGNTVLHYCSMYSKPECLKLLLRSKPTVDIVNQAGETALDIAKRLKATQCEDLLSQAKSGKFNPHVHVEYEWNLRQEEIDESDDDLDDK
Numbers stand for hits.

What do the screens show for `COCc1nnc(NS(=O)(=O)c2ccc(Cl)cc2)s1`?
NadD inh: inactive; rCAG RNA binder: inactive; ARFGAP1 inhibitor: inactive; ASAP1 inh: inactive

How did CCCC(NC(=O)CCc1c(C)c2cc3c4c(oc3c(C)c2oc1=O)CCCC4)C(=O)O (centres undefined) do in these assays?
NadD inh: inactive; rCAG RNA binder: 35.8; ARFGAP1 inhibitor: inactive; ASAP1 inh: inactive

What do the screens show for `COc1cc(/C=C2/C(=O)NN(c3ccc(Cl)cc3)C2=O)ccc1OC(=O)c1ccco1`?
NadD inh: inactive; rCAG RNA binder: 76.3; ARFGAP1 inhibitor: inactive; ASAP1 inh: inactive

How did COc1ccc(C(=O)CSc2nnc(-c3cccc(Cl)c3)n2Cc2ccco2)cc1 do in these assays?
rCAG RNA binder: inactive

How did O=S(=O)(c1sccc1Br)n1c(CN2CCOCC2)nc2ccccc21 do in these assays?
rCAG RNA binder: inactive

How did O=C(Nc1cccc(-c2nc3ccccc3o2)c1)c1cccnc1 do in these assays?
NadD inh: inactive; rCAG RNA binder: inactive; ARFGAP1 inhibitor: inactive; ASAP1 inh: inactive

How did O=C(Cc1cc(=O)oc2cc(O)ccc12)N[C@@H](Cc1c[nH]c2ccccc12)C(=O)O do in these assays?
NadD inh: inactive; rCAG RNA binder: inactive; ARFGAP1 inhibitor: inactive; ASAP1 inh: inactive

What do the screens show for `CCOc1ncccc1C(=O)Nc1ccc(S(=O)(=O)Nc2nccs2)cc1`?
NadD inh: inactive; rCAG RNA binder: inactive; ARFGAP1 inhibitor: inactive; ASAP1 inh: inactive

How did COc1ccc(/C=N/NC(=O)c2nc(-c3ccccc3)n(-c3ccccc3)n2)c(O)c1 do in these assays?
NadD inh: 41.4; rCAG RNA binder: inactive; ARFGAP1 inhibitor: inactive; ASAP1 inh: inactive

How did CC(Sc1nnc(NC2CCCCC2)s1)C(=O)Nc1ccc2c(c1)C(=O)c1ccccc1C2=O (centres undefined) do in these assays?
NadD inh: 38; rCAG RNA binder: inactive; ARFGAP1 inhibitor: inactive; ASAP1 inh: inactive

Results for N=C(N)c1ccc(N=Nc2c(O)ccc3c2[nH]c2ccccc23)cc1 ?
NadD inh: 42; rCAG RNA binder: inactive; ARFGAP1 inhibitor: active; ASAP1 inh: 175

What do the screens show for `O=C(CCN1C(=O)/C(=C/c2ccccc2Cl)SC1=S)NC1C=CS(=O)(=O)C1` (centres undefined)?
NadD inh: 37.0; rCAG RNA binder: inactive; ARFGAP1 inhibitor: inactive; ASAP1 inh: inactive

Results for COc1cc(OC)c2c(O)c3c(c(-c4c5c(c(O)c6c(OC)cc(OC)cc46)CO[C@@H](C)[C@H]5O)c2c1)[C@H](O)[C@H](C)OC3 ?
NadD inh: 50

Results for Cc1ccc(C2=NN=C(NC(=O)CSc3nnc4c5ccccc5n(C)c4n3)SC2)cc1 ?
NadD inh: 82

How did COc1cc(C2Nc3cccc4cccc(c34)N2)ccc1OC(C)=O do in these assays?
NadD inh: 47

How did Cc1ccc(-c2nc3c(Cl)cc(C(F)(F)F)cn3c2Cc2ccccc2C(F)(F)F)cc1 do in these assays?
NadD inh: inactive; rCAG RNA binder: 35; ARFGAP1 inhibitor: inactive; ASAP1 inh: inactive

How did CN1C(=O)/C(=C2\SC(=S)N(C(CCC(=O)O)C(=O)O)C2=O)c2ccccc21 (centres undefined) do in these assays?
NadD inh: inactive; rCAG RNA binder: inactive; ARFGAP1 inhibitor: inactive; ASAP1 inh: inactive

Results for Oc1ccc(N=Nc2ccccc2-c2nn[nH]n2)c(O)c1 ?
NadD inh: inactive; rCAG RNA binder: 79; ARFGAP1 inhibitor: inactive; ASAP1 inh: inactive

How did O=C(Cc1c(F)c(F)c(F)c(F)c1F)Nc1nc(-c2ccccc2)cs1 do in these assays?
NadD inh: inactive; rCAG RNA binder: inactive; ARFGAP1 inhibitor: inactive; ASAP1 inh: inactive

How did CCc1c(O)nc(SCC(=O)Nc2ccc(OC)cc2)n(C2CCCCC2)c1=O do in these assays?
NadD inh: inactive; rCAG RNA binder: inactive; ARFGAP1 inhibitor: inactive; ASAP1 inh: inactive

Results for Fc1ccc(C2Nc3cccc4cccc(c34)N2)cc1 ?
NadD inh: inactive; rCAG RNA binder: inactive; ARFGAP1 inhibitor: inactive; ASAP1 inh: inactive

Results for O=C(N/N=C\c1ccc(Sc2ccccn2)o1)c1cccc(F)c1 ?
NadD inh: inactive; rCAG RNA binder: inactive; ARFGAP1 inhibitor: inactive; ASAP1 inh: inactive

What do the screens show for `COc1ccc(S(=O)(=O)NC(=O)C2(C)CCN2C(=O)C2(c3ccccc3)CCCC2)cc1` (centres undefined)?
NadD inh: inactive; rCAG RNA binder: inactive; ARFGAP1 inhibitor: inactive; ASAP1 inh: inactive

Results for Cc1cccc(NC(=O)Cn2c(O)c(N=NC(=O)c3ccccc3O)c3ccccc32)c1 ?
NadD inh: 35; rCAG RNA binder: inactive; ARFGAP1 inhibitor: inactive; ASAP1 inh: inactive

What do the screens show for `O=c1cc(-c2ccccc2)[nH]n1-c1nc2ccccc2s1`?
NadD inh: inactive; rCAG RNA binder: inactive; ARFGAP1 inhibitor: inactive; ASAP1 inh: inactive

Results for COc1ccc(NC(=O)CN2C(=O)/C(=C3\SC(=S)N(C4CCS(=O)(=O)C4)C3=O)c3ccccc32)cc1 (centres undefined) ?
NadD inh: 32; rCAG RNA binder: inactive; ARFGAP1 inhibitor: inactive; ASAP1 inh: inactive

How did CCn1c(=S)sc2c(=O)[nH]c(SCC(=O)Nc3cc(OC)ccc3OC)nc21 do in these assays?
NadD inh: inactive; rCAG RNA binder: 76; ARFGAP1 inhibitor: inactive; ASAP1 inh: inactive

How did COc1ccc(-c2nc3c(Cl)cc(C(F)(F)F)cn3c2Cc2ccccc2C(F)(F)F)cc1OC do in these assays?
NadD inh: inactive; rCAG RNA binder: inactive; ARFGAP1 inhibitor: inactive; ASAP1 inh: inactive

What do the screens show for `Cc1cccc(NC(=O)CSc2nnc(-c3ccco3)c(-c3ccco3)n2)c1`?
NadD inh: inactive; rCAG RNA binder: 42; ARFGAP1 inhibitor: inactive; ASAP1 inh: inactive

How did N#C/C(=C(/O)COc1ccccc1)c1nc2ccccc2s1 do in these assays?
NadD inh: inactive; rCAG RNA binder: inactive; ARFGAP1 inhibitor: inactive; ASAP1 inh: inactive

Results for O=C(N/N=C/c1cc(Cl)cc([N+](=O)[O-])c1O)NC12CC3CC(CC(C3)C1)C2 ?
NadD inh: 40; rCAG RNA binder: inactive; ARFGAP1 inhibitor: inactive; ASAP1 inh: inactive

How did CC1=Nc2ccccc2/C1=C/c1sc(=S)n(-c2cccc(C(=O)O)c2)c1O do in these assays?
NadD inh: inactive; rCAG RNA binder: 72.4; ARFGAP1 inhibitor: inactive; ASAP1 inh: inactive

What do the screens show for `C/C(=N\NC(=O)Cc1cccs1)c1ccco1`?
rCAG RNA binder: inactive

What do the screens show for `Cc1[nH]n(-c2ccccc2)c(=O)c1C(C[N+](=O)[O-])c1ccccc1Cl` (centres undefined)?
NadD inh: inactive; rCAG RNA binder: inactive; ARFGAP1 inhibitor: inactive; ASAP1 inh: inactive

How did Cc1[nH]c2ccccc2c1CCNC(=O)c1ccc2c(c1[N+](=O)[O-])C(=O)c1ccccc1C2=O do in these assays?
NadD inh: 40; rCAG RNA binder: inactive; ARFGAP1 inhibitor: inactive; ASAP1 inh: inactive

Results for COC(=O)c1ccc(C2Nc3cccc4cccc(c34)N2)cc1 ?
NadD inh: 40; rCAG RNA binder: inactive; ARFGAP1 inhibitor: inactive; ASAP1 inh: inactive
